The source of these data is BindingDB's records for doi:10.1021/jm0303608 (University of Florida, 2004).

The target of one test is Melanocortin receptor 3 (Mus musculus, UniProt P33033). Description: Effective concentration against mouse Melanocortin 3 receptor. Put shortly: (§1)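 HEK-293 cells stably expressing the mouse receptor (calcium phosphate transfection, G418 1 mg/mL selection) were transfected with 4 μg CRE/β-galactosidase reporter. EC50 came from nonlinear least-squares fit; at least three independent experiments.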

In another test the target is Melanocortin receptor 4 (Mus musculus, UniProt P56450). Kind of test: Effective concentration against mouse melanocortin MC4 receptor. Put shortly:
as §1

As a reminder, the Kd is the equilibrium constant for the complex coming apart.

SMILES strings stand for the structures.

Chain of Melanocortin receptor 4 (P56450 whole entry): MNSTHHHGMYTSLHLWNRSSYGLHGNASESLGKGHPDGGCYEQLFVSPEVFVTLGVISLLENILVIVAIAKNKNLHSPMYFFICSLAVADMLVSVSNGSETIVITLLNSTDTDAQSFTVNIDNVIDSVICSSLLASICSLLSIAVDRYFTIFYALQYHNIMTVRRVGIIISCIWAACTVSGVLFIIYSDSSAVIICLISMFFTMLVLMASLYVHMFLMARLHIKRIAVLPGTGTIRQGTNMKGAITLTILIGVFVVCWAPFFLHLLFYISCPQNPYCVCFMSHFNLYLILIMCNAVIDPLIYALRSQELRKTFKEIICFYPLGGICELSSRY
Chain of Melanocortin receptor 3 (P33033 whole entry): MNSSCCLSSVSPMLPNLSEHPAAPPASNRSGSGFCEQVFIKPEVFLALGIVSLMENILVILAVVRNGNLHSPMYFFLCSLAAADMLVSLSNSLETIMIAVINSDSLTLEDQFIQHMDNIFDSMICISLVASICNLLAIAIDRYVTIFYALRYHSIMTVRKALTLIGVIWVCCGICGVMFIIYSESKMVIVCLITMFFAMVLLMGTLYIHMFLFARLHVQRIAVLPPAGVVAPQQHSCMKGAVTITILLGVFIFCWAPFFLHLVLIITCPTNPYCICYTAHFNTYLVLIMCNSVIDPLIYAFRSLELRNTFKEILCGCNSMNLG

Compound `C[C@@H]1NC(=O)[C@@H](CC(N)=O)NC(=O)[C@H](Cc2ccccc2)NC(=O)[C@@H](Cc2ccccc2)NC(=O)[C@H](CCCNC(=N)N)NC(=O)[C@@H](NC(=O)[C@@H](N)Cc2ccc(O)cc2)CC(=O)NC(C(=O)NN[C@H](Cc2ccc(O)cc2)C(=O)C(N)=O)NC(=O)C(=O)[C@@H](Cc2ccccc2)NC1=O` (stereo partly drawn) [Tyr-c[Asp-Arg-Phe-Phe-Asn-Ala-Phe-Dpr]-Tyr-NH2] displayed a Kd at Melanocortin receptor 3 of 2000 nM.

Compound `C[C@@H]1NC(=O)[C@H](CC(N)=O)NC(=O)[C@H](Cc2ccccc2)NC(=O)[C@H](Cc2ccccc2)NC(=O)[C@H](CCCNC(=N)N)NC(=O)[C@@H](NC(=O)[C@@H](N)Cc2ccc(O)cc2)CC(=O)NC[C@@H](C(=O)N[C@@H](Cc2ccc(O)cc2)C(N)=O)NC(=O)[C@H](Cc2ccccc2)NC1=O` [Tyr-c[Asp-Arg-Phe-Phe-Asn-Ala-Phe-Dpr]-Tyr-NH2] came in with a Kd on Melanocortin receptor 4 of 1260 nM. This lies in the single-digit micromolar range.
